For orientation: EC50 means the concentration giving half of the maximal effect. The Ki is a measure of affinity in units of concentration, obtained from inhibition or displacement. By pKB is commonly meant −log10 of the KB, conventionally taken in molar units. A low value points to a high KB.

Here are results for eight compounds from ChEMBL document CHEMBL1134278, “Design, synthesis, and biological activity of methoctramine-related polyamines as putative G(i) protein activators” (J Med Chem, 2001).

For assay [1], the target named is T1, Muscarinic acetylcholine receptor M5 (Homo sapiens) (UniProt P08912).
T1 sequence (whole entry): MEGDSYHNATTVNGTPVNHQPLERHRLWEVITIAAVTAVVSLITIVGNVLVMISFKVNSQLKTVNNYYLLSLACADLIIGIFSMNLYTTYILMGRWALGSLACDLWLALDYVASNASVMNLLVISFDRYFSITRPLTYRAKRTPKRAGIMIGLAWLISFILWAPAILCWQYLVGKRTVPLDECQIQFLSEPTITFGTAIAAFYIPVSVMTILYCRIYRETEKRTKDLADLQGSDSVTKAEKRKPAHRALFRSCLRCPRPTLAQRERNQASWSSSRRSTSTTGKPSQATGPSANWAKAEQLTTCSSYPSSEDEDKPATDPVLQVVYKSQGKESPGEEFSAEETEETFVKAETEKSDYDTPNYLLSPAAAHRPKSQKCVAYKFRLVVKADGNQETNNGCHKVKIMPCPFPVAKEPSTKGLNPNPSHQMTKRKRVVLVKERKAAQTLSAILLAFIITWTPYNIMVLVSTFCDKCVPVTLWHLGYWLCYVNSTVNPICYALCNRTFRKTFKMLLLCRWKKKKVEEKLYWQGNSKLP
Nature of the assay: Affinity for human muscarinic acetylcholine receptor M5 subtype expressed in CHO-K1 cells at a concentration of 10 uM. In kind it is cell-based.

Assay [2] has as its target T2, Muscarinic acetylcholine receptor M3 (Homo sapiens, UniProt P20309). Nature of the assay: Affinity for human M3 cloned muscarinic receptor subtype expressed in CHO-K1 cells at a concentration of 10 uM. In kind it is cell-based.
Target sequence in this assay (P20309 whole entry, looked up): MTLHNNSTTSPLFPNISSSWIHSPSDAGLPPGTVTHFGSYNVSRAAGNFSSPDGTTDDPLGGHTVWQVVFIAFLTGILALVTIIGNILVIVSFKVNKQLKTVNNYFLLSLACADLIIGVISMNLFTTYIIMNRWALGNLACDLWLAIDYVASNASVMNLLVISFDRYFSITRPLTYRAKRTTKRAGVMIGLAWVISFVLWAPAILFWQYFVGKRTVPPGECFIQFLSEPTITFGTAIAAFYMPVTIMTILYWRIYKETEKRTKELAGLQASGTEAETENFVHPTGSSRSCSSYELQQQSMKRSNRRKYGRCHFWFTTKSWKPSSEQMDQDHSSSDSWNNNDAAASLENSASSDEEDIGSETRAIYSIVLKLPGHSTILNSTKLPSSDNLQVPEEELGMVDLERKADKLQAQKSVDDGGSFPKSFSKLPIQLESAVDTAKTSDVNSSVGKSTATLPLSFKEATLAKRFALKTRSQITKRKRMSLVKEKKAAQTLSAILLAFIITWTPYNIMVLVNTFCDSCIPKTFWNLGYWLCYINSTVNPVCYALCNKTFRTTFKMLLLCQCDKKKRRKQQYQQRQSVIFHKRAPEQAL
Assay [3] has as its target T3, Muscarinic acetylcholine receptor M4 (Homo sapiens) (UniProt P08173).
T3 sequence (whole entry): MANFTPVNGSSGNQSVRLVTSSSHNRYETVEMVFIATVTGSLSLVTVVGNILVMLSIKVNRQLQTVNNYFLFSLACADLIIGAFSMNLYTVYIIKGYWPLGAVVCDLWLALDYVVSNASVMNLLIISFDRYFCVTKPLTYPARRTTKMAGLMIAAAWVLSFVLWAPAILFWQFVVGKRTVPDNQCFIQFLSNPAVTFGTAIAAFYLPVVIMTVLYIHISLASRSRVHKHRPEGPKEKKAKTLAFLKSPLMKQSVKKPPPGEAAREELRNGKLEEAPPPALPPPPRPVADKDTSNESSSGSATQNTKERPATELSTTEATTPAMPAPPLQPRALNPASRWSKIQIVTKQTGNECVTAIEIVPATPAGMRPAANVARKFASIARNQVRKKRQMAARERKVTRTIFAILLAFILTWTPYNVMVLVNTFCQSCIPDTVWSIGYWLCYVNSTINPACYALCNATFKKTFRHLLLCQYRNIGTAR
Description: Affinity for human M4 cloned muscarinic receptor subtype expressed in CHO-K1 cells at a concentration of 10 uM. In kind it is cell-based.

The species named for assay [4] is Cavia porcellus. Description: Inotropic responses, induced by the compound in electrically paced (Hz) guinea pig left atria. It is filed as functional. The procedure, abridged:
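Left atria from guinea pig were electrically driven at 1 Hz, and negative inotropic effect was recorded. Cumulative concentration–response curves were run, with arecaidine propargyl ester (APE) as the muscarinic agonist reference. EC50 came from nonlinear regression curve fitting as the mean ± SE of at least four independent experiments.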

Assay [5] is filed under the species Cavia porcellus. Nature of the assay: Inotropic response relative to APE (APE = 100) in electrically paced (Hz) guinea pig left atria. In kind it is functional.
Assay [6] has as its target T4, Muscarinic acetylcholine receptor M2 (Homo sapiens) (UniProt P08172).
T4 sequence (whole entry): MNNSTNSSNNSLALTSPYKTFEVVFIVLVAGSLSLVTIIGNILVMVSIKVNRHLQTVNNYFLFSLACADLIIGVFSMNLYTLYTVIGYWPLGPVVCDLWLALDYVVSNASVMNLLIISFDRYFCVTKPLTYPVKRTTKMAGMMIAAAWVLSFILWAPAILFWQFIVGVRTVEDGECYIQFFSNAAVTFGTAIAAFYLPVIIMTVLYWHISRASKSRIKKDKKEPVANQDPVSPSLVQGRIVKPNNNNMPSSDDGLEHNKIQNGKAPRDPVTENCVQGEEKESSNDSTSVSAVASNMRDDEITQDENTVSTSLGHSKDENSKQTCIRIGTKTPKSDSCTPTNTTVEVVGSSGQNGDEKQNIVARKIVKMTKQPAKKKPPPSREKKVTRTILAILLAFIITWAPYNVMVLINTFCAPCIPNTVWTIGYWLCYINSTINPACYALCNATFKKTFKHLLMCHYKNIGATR
Description: Affinity for human muscarinic acetylcholine receptor M2 expressed in CHO-K1 cells at a concentration of 10 uM. It is filed as cell-based.

For assay [7], the target named is T5, Muscarinic acetylcholine receptor M1 (Homo sapiens) (UniProt P11229).
T5 sequence (whole entry): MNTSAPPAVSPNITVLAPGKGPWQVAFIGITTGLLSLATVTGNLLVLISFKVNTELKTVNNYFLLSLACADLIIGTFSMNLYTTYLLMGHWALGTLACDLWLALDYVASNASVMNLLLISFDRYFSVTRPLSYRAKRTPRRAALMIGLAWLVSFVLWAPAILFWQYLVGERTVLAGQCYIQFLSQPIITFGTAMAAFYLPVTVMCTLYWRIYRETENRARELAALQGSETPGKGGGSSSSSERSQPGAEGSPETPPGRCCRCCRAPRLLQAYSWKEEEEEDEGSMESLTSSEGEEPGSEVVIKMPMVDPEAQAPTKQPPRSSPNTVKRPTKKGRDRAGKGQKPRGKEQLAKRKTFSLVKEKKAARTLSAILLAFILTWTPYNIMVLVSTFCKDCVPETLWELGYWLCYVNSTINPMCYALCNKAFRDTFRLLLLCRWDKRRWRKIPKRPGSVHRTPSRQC
Description: Affinity for human M1 cloned muscarinic receptor subtype expressed in CHO-K1 cells at a concentration of 10 uM. It is filed as cell-based.

The target in assay [8] is T6, Muscarinic acetylcholine receptor M1 (Homo sapiens, UniProt P11229).
T6 sequence (P11229 whole entry): T5 sequence (whole entry)
Nature of the assay: Affinity for human M1 cloned muscarinic receptor subtype expressed in CHO-K1 cells. It is filed as cell-based. The method in brief: (§1)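 Radioligand displacement of [³H]NMS in CHO-K1 cells expressing human cloned muscarinic M1–M5 receptors. IC50 values were converted to Ki with the Cheng–Prusoff equation. Results are means ± SE of two to three experiments, each run in triplicate.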

Assay [9] addresses T7, Muscarinic acetylcholine receptor M5 (Homo sapiens, UniProt P08912).
T7 sequence (P08912 whole entry): T1 sequence (whole entry)
Nature of the assay: Affinity for human muscarinic acetylcholine receptor M5 subtype expressed in CHO-K1 cells. It is filed as cell-based. The method in brief: as §1

The target of assay [10] is T8, Muscarinic acetylcholine receptor M4 (Homo sapiens, UniProt P08173).
T8 sequence (P08173 whole entry): T3 sequence (whole entry)
Description: Affinity for human M4 cloned muscarinic receptor subtype expressed in CHO-K1 cells. In kind it is cell-based. The method in brief: as §1

Assay [11] addresses T2, Muscarinic acetylcholine receptor M3. Description: Affinity for human M3 cloned muscarinic receptor subtype expressed in CHO-K1 cells. In kind it is cell-based. The method in brief:
as §1
Target sequence in this assay (P20309 whole entry): as the sequence (P20309 whole entry, looked up) above

The target of assay [12] is T9, Muscarinic acetylcholine receptor M2 (Homo sapiens, UniProt P08172).
T9 sequence (P08172 whole entry): T4 sequence (whole entry)
Description: biochemical.

Assay [13] concerns the target T9, Muscarinic acetylcholine receptor M2. Description: Binding affinity against muscarinic acetylcholine receptor M2.
For assay [14], the species on record is Cavia porcellus. Nature of the assay: Antagonist affinity, in electrically paced (1 Hz) guinea pig left atria using 1'-[8-(1-(2-methoxy -benzyl)-[4,4']bipiperidinyl)-octyl]-1-(2-methoxy-benzyl)-[4,4']biiperidinyl as agonist. It is filed as functional. The method in brief: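 Driven guinea pig left atria paced at 1 Hz. Each antagonist was tested at one concentration, 0.1 µM, incubated 1 h. One tissue received the antagonist and a second untreated tissue served as control, each giving a cumulative agonist concentration–response curve. pK_B = −log{[antagonist]/(DR−1)}. Mean ± SE of four experiments.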

The species named for assay [15] is Cavia porcellus. Description: Antagonist affinity, in electrically paced (1 Hz) guinea pig left atria using N-dodecyl lysine amide as agonist.
The species entered for assay [16] is Cavia porcellus. Description: Antagonist affinity, in electrically paced (1 Hz) guinea pig left atria using the APE as agonist. It is filed as functional. The method in brief: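 Driven guinea pig left atria paced at 1 Hz, with cumulative agonist concentration–response curves. Each antagonist was tested at one concentration, 0.1 µM, incubated 1 h. pK_B was calculated from the dose ratio as −log{[antagonist]/(DR−1)}. Mean ± SE of four experiments.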

Structures are written as SMILES.

`CCCCCCCCCCCCNC(CCCCN)C(N)=O` (configuration not stated): the Reduction in assay [1] worked out at 24%; in [2], 17%; in [3] it was 0%; in assay [6], 13%; in [7] it was 17%. For the same compound, the EC50 in the assay listed under Cavia porcellus [4] was 0.339 nM. This compound also yielded a Relative efficacy in the assay listed under Cavia porcellus [5] of 82.
On to `COc1ccccc1CN1CCC(C2CCN(C(C)=O)CC2)CC1`, for which, in the assay filed under Cavia porcellus [4], the half-maximal effective concentration (EC50) is 1.29 nM. Besides, the Relative efficacy in the assay listed under Cavia porcellus [5] was 79.
On the same counts, the results for `C#CCOC(=O)C1=CCCN(C)C1` [ARECAIDINE PROPARGYL ESTER] are 7.08 nM and 100.
As to `COc1ccccc1CN1CCC(C2CCN(C)CC2)CC1`, the Reduction in assay [1] is 25%; in [2], 12%; in assay [3] it was 25%; in assay [6], 35%; in assay [7] it was 17%. Besides, the EC50 in the assay filed under Cavia porcellus [4] is 0.603 nM. In addition, the Relative efficacy in the assay filed under Cavia porcellus [5] is listed as 70.
`COc1ccccc1CN1CCC(C2CCN(C(=O)CCCCCCC(=O)N3CCC(C4CCN(Cc5ccccc5OC)CC4)CC3)CC2)CC1` [PIPERTRAMINE AMIDE]: the Ki amounted to 108 nM in [8]; 183 nM in assay [9]; 16.6 nM in assay [10]; 97.2 nM in assay [11]; 9.2 nM in assay [12]. For the same compound, the midpoint of the response in the assay listed under Cavia porcellus [4], the EC50, lay at 0.398 nM. Moreover, the Relative efficacy in the assay listed under Cavia porcellus [5] worked out at 85.
For `COc1ccccc1CN1CCC(C2CCN(CCCCCCCCN3CCC(C4CCN(Cc5ccccc5OC)CC4)CC3)CC2)CC1` [PIPERTRAMINE], the Ki in assay [8] turned out to be 19.8 nM; in assay [13], 8.6 nM; in assay [9], 105 nM; in [10], 15.3 nM; in assay [11] it was 422 nM. This compound also had a concentration for a half-maximal effect (EC50) in the assay listed under Cavia porcellus [4] of 0.224 nM. The same compound registered a Relative efficacy in the assay listed under Cavia porcellus [5] of 84.
On to `COc1ccccc1CN1CCC(C2CCNCC2)CC1`, for which the Reduction was found to be 29% in assay [1]; 12% in assay [2]; 28% in assay [3]; 49% in assay [6]; 22% in assay [7]. Further, the EC50 in the assay filed under Cavia porcellus [4] was 0.525 nM. For the same compound, the Relative efficacy in the assay listed under Cavia porcellus [5] was 75.
As to `CN1[C@@H]2CC[C@H]1C[C@@H](OC(=O)C(CO)c1ccccc1)C2` (some centres not stated) [ATROPINE], the pKB is listed as 7.18 in the assay listed under Cavia porcellus [14], 7.45 in the assay listed under Cavia porcellus [15] and 9.15 in the assay filed under Cavia porcellus [16].
